These results are taken from paper PMC3166234 (Analytical biochemistry, 2011).

The test has as its target PFKFB3 2-kinase (Homo sapiens, UniProt Q16875). The test is described as follows: Steady-state inhibition kinetics of the PFKFB3 2-kinase. It is filed as biochemical. In outline:
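Recombinant human PFKFB3 2-kinase run in a two-step assay. F-2,6-P2 is first made with enzyme in TES pH 8.0, DTT, MgCl2 and Tween at 25°C, then stopped with KOH and neutralised. The product then allosterically activates PPi:PFK in an aldolase/TIM/GDH–NADH coupled system, read as A340 over 30 min. F-6-P, ATP and/or inhibitor concentrations are varied to define the inhibition type.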

Chain of PFKFB3 2-kinase (Q16875 whole entry): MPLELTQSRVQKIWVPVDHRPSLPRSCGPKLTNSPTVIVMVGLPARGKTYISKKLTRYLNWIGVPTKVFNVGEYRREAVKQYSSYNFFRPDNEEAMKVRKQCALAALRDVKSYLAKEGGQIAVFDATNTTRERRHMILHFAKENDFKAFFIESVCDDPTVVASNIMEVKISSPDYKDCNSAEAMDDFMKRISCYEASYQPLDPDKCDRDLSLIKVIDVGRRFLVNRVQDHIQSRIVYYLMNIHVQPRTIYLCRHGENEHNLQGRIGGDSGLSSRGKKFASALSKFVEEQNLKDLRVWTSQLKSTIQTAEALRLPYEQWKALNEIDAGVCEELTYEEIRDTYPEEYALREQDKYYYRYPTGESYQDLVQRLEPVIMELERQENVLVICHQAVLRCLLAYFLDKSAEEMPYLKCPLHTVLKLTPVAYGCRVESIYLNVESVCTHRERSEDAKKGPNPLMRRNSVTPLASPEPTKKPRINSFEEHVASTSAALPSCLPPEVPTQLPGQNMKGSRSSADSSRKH

Take `CCOC(=O)/C=C(/C)Sc1cc(O)c2ccccc2c1O` [NSC278631]: where the note is “ATP varied”, the “type of inhibition against ATP” value is “uncompetitive”. The “type of inhibition against F-6-P” value (F-6-P varied) is “competitive”.
